Source: ChEMBL document CHEMBL1157679, “Substituted aryl malonamates as new serine beta-lactamase substrates: structure-activity studies” (Bioorg Med Chem, 2010)

Key:
[1] = Ratio of Kcat to Km for beta-lactamase TEM-2
Procedure, shortened: (§1)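 Steady-state kinetics in 100 mM MOPS, pH 7.5, 25 °C. Substrate stocks were made in DMSO and diluted into buffer to a final DMSO below 5%. Initial rates of enzyme-catalysed turnover were followed spectrophotometrically. Steady-state parameters were derived from these initial rates. Buffer hydrolysis of the substrates was measured separately as pseudo-first-order rate constants.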

[2] = Activity at beta-lactamase TEM-2 by spectrophotometry; procedure, shortened: as §1
[3] = Inhibition of beta-lactamase TEM-2 assessed as inhibition of cephalothin turnover by spectrophotometry
Procedure, shortened: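 TEM-2 enzyme (0.2 μM) was incubated with 3 mM inhibitor in 100 mM MOPS, pH 7.5, at 25 °C (DMSO below 5% final). Residual activity against 0.2 mM cephalothin was read spectrophotometrically over incubation time. Exponential fitting gave pseudo-first-order inactivation constants, which were converted to second-order rate constants.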

Row | SMILES | kcat/Km [1] | Km [2] | kcat [2] | kcat/Km [3]
1 | O=C(O)c1cccc(OC(=O)C2Cc3ccccc3N(Cc3ccccc3)C2=O)c1 (centres undefined) | < 0.9 M⁻¹ s⁻¹ |  |  | 
2 | C[C@H](C(=O)NCc1ccccc1)C(=O)Oc1cccc(C(=O)O)c1 | 3.6 M⁻¹ s⁻¹ | > 200 µM | > 7.2 ×10⁻⁴ /s | 
3 | O=C(CC(=O)Oc1cccc(C(=O)O)c1)NCc1ccccc1 | 1.95 ×10⁴ /s/M | 1.42 µM | 28 s⁻¹ | 
4 | CN(Cc1ccccc1)C(=O)CC(=O)Oc1cccc(C(=O)O)c1 | < 0.2 M⁻¹ s⁻¹ |  |  | 
5 | O=C(CP(=O)(O)Oc1cccc(C(=O)O)c1)NCc1ccccc1 |  |  |  | < 1 M⁻¹ s⁻¹

Further lines, with some results ahead:

Row | kcat/Km [1] | Km [2] | kcat [2] | SMILES | kcat/Km [3]
6 | < 6 M⁻¹ s⁻¹ |  |  | CO[C@@H](C(=O)NCc1ccccc1)C(=O)Oc1cccc(C(=O)O)c1 | 
7 | 0.54 M⁻¹ s⁻¹ | > 220 µM | > 1.1 ×10⁻⁴ /s | O=C(O)c1cccc(OC(=O)C2CCN(Cc3ccccc3)C2=O)c1 (centres undefined) | 
8 | 1.2 ×10² /s/M | 1800 µM | 0.21 s⁻¹ | O=C(CC(=O)N(Cc1ccccc1)Cc1ccccc1)Oc1cccc(C(=O)O)c1 | 
9 | 4.7 M⁻¹ s⁻¹ | > 200 µM | > 9.4 ×10⁻⁴ /s | O=C(O)c1cccc(OC(=O)C(Cc2ccccc2)C(=O)NCc2ccccc2)c1 (centres undefined) | 
